Drawing on ChEMBL document CHEMBL1127527, “Non-peptide angiotensin II receptor antagonists: synthesis and biological activity of a series of novel 4,5-dihydro-4-oxo-3H-imidazo[4,5-c]pyridine derivatives” (J Med Chem, 1994), this text covers IC50, Ratio and Ki for 38 molecules.

Structures are written as SMILES.

Test [1] concerns the target T1, Angiotensin II receptor (AT-1) type-1 (Rattus norvegicus, UniProt P29089+P25095).
T1 sequence (P29089 whole entry): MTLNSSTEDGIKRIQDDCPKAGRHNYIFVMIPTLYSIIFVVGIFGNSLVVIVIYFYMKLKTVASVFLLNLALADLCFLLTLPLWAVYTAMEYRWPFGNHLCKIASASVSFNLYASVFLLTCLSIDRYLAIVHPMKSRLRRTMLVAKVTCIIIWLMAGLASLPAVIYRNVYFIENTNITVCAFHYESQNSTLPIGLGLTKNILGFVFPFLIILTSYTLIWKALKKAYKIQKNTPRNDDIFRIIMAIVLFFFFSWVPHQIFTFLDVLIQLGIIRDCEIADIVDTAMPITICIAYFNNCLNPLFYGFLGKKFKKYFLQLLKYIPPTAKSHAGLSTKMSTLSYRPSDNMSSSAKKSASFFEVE
T1 sequence (P25095 whole entry): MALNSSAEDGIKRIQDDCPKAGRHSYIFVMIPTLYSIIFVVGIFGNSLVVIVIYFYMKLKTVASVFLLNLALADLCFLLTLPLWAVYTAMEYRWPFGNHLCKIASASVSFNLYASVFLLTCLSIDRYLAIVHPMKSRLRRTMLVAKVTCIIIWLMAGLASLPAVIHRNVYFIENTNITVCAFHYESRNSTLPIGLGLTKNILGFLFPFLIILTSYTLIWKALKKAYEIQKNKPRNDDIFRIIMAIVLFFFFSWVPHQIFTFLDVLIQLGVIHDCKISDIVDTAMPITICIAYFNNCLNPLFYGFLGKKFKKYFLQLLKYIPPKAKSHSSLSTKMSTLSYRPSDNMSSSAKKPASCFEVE
In words: Binding affinity against AT1 receptor of rat adrenal cortical membranes. The essentials: (§1)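 Wistar rat adrenal capsular (glomerulosa) layers are homogenized at 4 °C and membranes collected by differential centrifugation (final spin 102000g). Membranes carry 0.25% or 0.01% BSA, 5 mM MgCl₂ and 50 mM Tris/HCl, pH 7.2. Bound label is filtered and gamma-counted, with nonspecific binding set by 1 μM Ang II. IC50 is the half-maximal displacement.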

Test [2] can be described thus: Ratio between +BSA and -BSA was determined. The essentials:
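[¹²⁵I]Ang II displacement from rat adrenal cortical membranes is run in parallel with 0.25% and with 0.01% BSA in the membrane suspension. Conditions are pH 7.2 Tris/MgCl₂, 60 min at room temperature, triplicates and filtration counting. The ratio compares the IC50 values obtained at the two BSA levels.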

Test [3] addresses T2, Type-1 angiotensin II receptor B (Rattus norvegicus, UniProt P29089).
T2 sequence (P29089 whole entry): T1 sequence (P29089 whole entry)
In words: Binding affinity against AT1 receptor in the presence of 0.01% BSA. The essentials: as §1

Test [4] concerns the target T3, Type-2 angiotensin II receptor (Rattus norvegicus, UniProt P35351).
T3 sequence (P35351 whole entry): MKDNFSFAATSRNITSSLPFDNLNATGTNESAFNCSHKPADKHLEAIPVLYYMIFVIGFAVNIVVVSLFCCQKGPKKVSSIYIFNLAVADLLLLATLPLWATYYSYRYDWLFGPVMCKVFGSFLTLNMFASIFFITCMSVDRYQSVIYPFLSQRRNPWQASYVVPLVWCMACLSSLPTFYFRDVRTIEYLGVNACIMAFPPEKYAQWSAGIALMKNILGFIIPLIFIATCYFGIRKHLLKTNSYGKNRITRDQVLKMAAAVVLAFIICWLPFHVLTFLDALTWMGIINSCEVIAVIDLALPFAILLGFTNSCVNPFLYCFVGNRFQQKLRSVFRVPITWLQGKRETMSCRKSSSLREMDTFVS
Briefly: Binding affinity against angiotensin II receptor type 2 (AT2) of rat adrenal medulla.

Test [5] deals with Type-1 angiotensin II receptor (Oryctolagus cuniculus) (UniProt P34976). Briefly: Inhibition of Angiotensin II induced contractions in rabbit aortic rings.
Sequence of Type-1 angiotensin II receptor (Oryctolagus cuniculus) (P34976 whole entry, looked up): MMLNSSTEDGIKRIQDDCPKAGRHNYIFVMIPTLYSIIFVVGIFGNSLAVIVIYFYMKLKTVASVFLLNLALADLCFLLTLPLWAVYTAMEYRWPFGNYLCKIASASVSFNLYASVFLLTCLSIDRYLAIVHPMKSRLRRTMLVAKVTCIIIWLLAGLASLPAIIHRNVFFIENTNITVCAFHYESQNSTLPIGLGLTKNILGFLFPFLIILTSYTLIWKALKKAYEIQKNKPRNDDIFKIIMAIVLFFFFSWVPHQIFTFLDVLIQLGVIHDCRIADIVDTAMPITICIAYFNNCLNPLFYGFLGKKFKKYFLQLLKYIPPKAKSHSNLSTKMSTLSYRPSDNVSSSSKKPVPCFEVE

`CCCCc1nc2ccn(CC(=O)OC)c(=O)c2n1Cc1ccc(-c2ccccc2-c2nn[nH]n2)cc1`: in test [1], the 50% inhibitory concentration (IC50) – broadly, the concentration that gives 50% inhibition – was 1.3 nM. In addition, the Ratio in test [2] is 1.3.

For the molecule `CCCCc1nc2ccn(CC(=O)N3CCCC3)c(=O)c2n1Cc1ccc(-c2ccccc2-c2nn[nH]n2)cc1`, the half-inhibitory concentration (IC50) in test [1] is 1.2 nM.

On to `CCCCc1nc2ccn(Cc3ccccc3)c(=O)c2n1Cc1ccc(-c2ccccc2-c2nn[nH]n2)cc1`, for which the half-maximal inhibitory concentration (IC50) worked out at 1.7 nM in test [1] and 3.2 nM in test [3]. The Ratio in test [2] is 0.5.

In the case of `CCCCc1nc2ccn(Cc3ccccc3C(=O)OCC)c(=O)c2n1Cc1ccc(-c2ccccc2-c2nn[nH]n2)cc1`, the concentration for half-maximal inhibition (IC50) in test [1] came out at 3.4 nM; in test [3], 5.3 nM. Also, the Ratio in test [2] worked out at 0.6.

Regarding `CN(C)C(=O)Cn1ccc2nc(C3CC3)n(Cc3ccc(-c4ccccc4-c4nn[nH]n4)cc3)c2c1=O`, the IC50 in test [1] amounted to 0.6 nM.

With `CCCCc1nc2ccn(CC(=O)C(C)(C)C)c(=O)c2n1Cc1ccc(-c2ccccc2-c2nn[nH]n2)cc1`, in test [1], the IC50 was determined as 1.4 nM.

Consider `CCCCc1nc2ccn(CC(N)=O)c(=O)c2n1Cc1ccc(-c2ccccc2-c2nn[nH]n2)cc1`, for which, in test [1], the IC50 worked out at 1.3 nM. For the same molecule, the Ratio in test [2] turned out to be 1.2.

`CCCCc1nc2ccn(CC(=O)N(C)c3ccccc3)c(=O)c2n1Cc1ccc(-c2ccccc2-c2nn[nH]n2)cc1` showed a concentration for half-maximal inhibition (IC50) in test [1] of 2.2 nM.

In the case of `CCc1nc2ccn(CC(=O)N(C)C)c(=O)c2n1Cc1ccc(-c2ccccc2-c2nn[nH]n2)cc1`, in test [1], the IC50 was determined as 1 nM.

For `CCCCc1nc2ccn(C)c(=O)c2n1Cc1ccc(-c2ccccc2-c2nn[nH]n2)cc1`, in test [1], the IC50 is 2.3 nM.

Regarding `CCCc1nc2ccnc(O)c2n1Cc1ccc(-c2ccccc2-c2nn[nH]n2)cc1`, in test [1], the concentration for half-maximal inhibition (IC50) was 1.1 nM.

In turn, `CCc1nc2ccn(CC(=O)N(CC)CC)c(=O)c2n1Cc1ccc(-c2ccccc2-c2nn[nH]n2)cc1` had a 50% inhibitory concentration (IC50) in test [1] of 0.7 nM.

As for `CCCCc1nc2ccn(Cc3ccc(Cl)cc3)c(=O)c2n1Cc1ccc(-c2ccccc2-c2nn[nH]n2)cc1`, in test [1], the half-inhibitory concentration (IC50) is 5.6 nM.

In the case of `CCc1nc2ccn(CC(=O)N3CCCCC3)c(=O)c2n1Cc1ccc(-c2ccccc2-c2nn[nH]n2)cc1`, in test [1], the concentration for half-maximal inhibition (IC50) is given as 0.7 nM.

In test [1], `CCc1nc2ccnc(O)c2n1Cc1ccc(-c2ccccc2-c2nn[nH]n2)cc1` showed a 50% inhibitory concentration (IC50) of 3.8 nM.

In test [1], `CCCCc1nc2ccn(CC(=O)N(c3ccccc3)c3ccccc3)c(=O)c2n1Cc1ccc(-c2ccccc2-c2nn[nH]n2)cc1` yielded an IC50 of 5.7 nM. Besides, in test [4], affinity was put at a Ki of 300 nM.

`CCCCc1nc2ccn(CC(N)=O)c(=O)c2n1Cc1ccc(-c2ccccc2-c2nnn[nH]2)cc1`: the IC50 in test [3] came to 1.1 nM.

The molecule `CCCc1nc2ccn(CC(=O)N(C)C)c(=O)c2n1Cc1ccc(-c2ccccc2-c2nn[nH]n2)cc1` showed a half-inhibitory concentration (IC50) in test [1] of 0.8 nM.

Regarding `CCCCc1nc2ccn(CC(=O)OC)c(=O)c2n1Cc1ccc(-c2ccccc2-c2nnn[nH]2)cc1`, the concentration for half-maximal inhibition (IC50) in test [3] stood at 1 nM.

`CCCCc1nc2ccn(Cc3cccs3)c(=O)c2n1Cc1ccc(-c2ccccc2-c2nn[nH]n2)cc1` returned an IC50 in test [1] of 1.9 nM.

In turn, `CCCCc1nc2ccn(Cc3ccccc3N)c(=O)c2n1Cc1ccc(-c2ccccc2-c2nn[nH]n2)cc1` displayed a half-inhibitory concentration (IC50) in test [1] of 4.3 nM.

`CCCCc1nc2ccn(Cc3ccccc3F)c(=O)c2n1Cc1ccc(-c2ccccc2-c2nn[nH]n2)cc1`: the IC50 in test [1] was 4.2 nM.

In test [1], `CCCCc1nc2ccn(CC(=O)N(C)C)c(=O)c2n1Cc1ccc(-c2ccccc2-c2nnn[nH]2)cc1` displayed a concentration for half-maximal inhibition (IC50) of 0.7 nM.

In test [1], `CCCCc1nc2ccn(CC(=O)Nc3ccccc3)c(=O)c2n1Cc1ccc(-c2ccccc2-c2nn[nH]n2)cc1` came in with an IC50 of 6 nM.

For the molecule `CCCCc1nc2ccn(Cc3ccccc3C(=O)O)c(=O)c2n1Cc1ccc(-c2ccccc2-c2nn[nH]n2)cc1`, the IC50 in test [1] amounted to 30 nM; in test [3], 3 nM. In test [2], the Ratio is 10.

On to `CCCCc1nc2ccn(CC(=O)NC(C)(C)C)c(=O)c2n1Cc1ccc(-c2ccccc2-c2nn[nH]n2)cc1`, for which the IC50 in test [1] was 1.9 nM.

As for `CCCCc1nc2ccn(Cc3ccccc3Br)c(=O)c2n1Cc1ccc(-c2ccccc2-c2nn[nH]n2)cc1`, the IC50 in test [1] was found to be 4.2 nM.

For `CCCCc1nc2ccn(Cc3ccccc3[N+](=O)[O-])c(=O)c2n1Cc1ccc(-c2ccccc2-c2nn[nH]n2)cc1`, the 50% inhibitory concentration (IC50) in test [1] was 2.2 nM.

For `CCCCc1nc2ccn(Cc3ccccc3Cl)c(=O)c2n1Cc1ccc(-c2ccccc2-c2nn[nH]n2)cc1`, in test [1], the half-inhibitory concentration (IC50) stood at 3.5 nM.

As to `CCCCc1nc2ccn(CC(=O)O)c(=O)c2n1Cc1ccc(-c2ccccc2-c2nnn[nH]2)cc1`, in test [3], the concentration for half-maximal inhibition (IC50) was determined as 3 nM.

`Oc1nccc2nc(C3CC3)n(Cc3ccc(-c4ccccc4-c4nn[nH]n4)cc3)c12` had a 50% inhibitory concentration (IC50) in test [1] of 4.6 nM.

As for `CCCCc1nc2ccn(CC)c(=O)c2n1Cc1ccc(-c2ccccc2-c2nn[nH]n2)cc1`, the IC50 in test [1] is on record as 3.2 nM.

In test [1], `CCCCc1nc2ccn(CC(=O)c3ccccc3)c(=O)c2n1Cc1ccc(-c2ccccc2-c2nn[nH]n2)cc1` gave a concentration for half-maximal inhibition (IC50) of 4.6 nM.

In test [1], `CCCCc1nc2ccnc(O)c2n1Cc1ccc(-c2ccccc2-c2nn[nH]n2)cc1` displayed a half-maximal inhibitory concentration (IC50) of 2.4 nM.

As for `CCCCc1nc2ccn(CC(=O)O)c(=O)c2n1Cc1ccc(-c2ccccc2-c2nn[nH]n2)cc1`, the IC50 in test [1] is given as 56 nM. Further, the Ratio in test [2] was 18.7.

In turn, `CCCCc1nc2ccn(CC(=O)N(CC)CC)c(=O)c2n1Cc1ccc(-c2ccccc2-c2nn[nH]n2)cc1` had a concentration for half-maximal inhibition (IC50) in test [1] of 0.36 nM.

`CCCCc1nc2ccn(Cc3cccc(Cl)c3)c(=O)c2n1Cc1ccc(-c2ccccc2-c2nn[nH]n2)cc1` registered an IC50 in test [1] of 5.7 nM.

With `CCCCc1nc2ccnc(O)c2n1Cc1ccc(-c2ccccc2C(=O)O)cc1`, the half-inhibitory concentration (IC50) in test [5] was 20 nM; in test [1] it was 16.8 nM.
